Results taken from ChEMBL document CHEMBL2046351, “Discovery of cyclic sulfone hydroxyethylamines as potent and selective β-site APP-cleaving enzyme 1 (BACE1) inhibitors: structure-based design and in vivo reduction of amyloid β-peptides” (J Med Chem, 2012).

What was measured:
Mus musculus [1] = assay: Antialzheimer activity in APP51/16 transgenic mouse expressing human APP51/16Npa and mouse Thy1 assessed as reduction in amyloid beta (1 to 40) reduction at 180 umol/kg, po measured 4 hrs post dosing; type: functional; parameters: scale not given: the % may be the effect or the level left
Procedure, shortened: (§1)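 Hemizygous APP51/16 mice (human APP751 wild-type under murine Thy-1 cassette, C57BL/6 background) gavaged (10 mL/kg), decapitated at 4 h. Forebrain homogenized in TBS with protease inhibitors, 1% TX-100 extract, spun 100000 rpm 30 min 4 °C. Aβ40 by 6E10 electrochemiluminescence immunoassay against spiked nontransgenic extract standards; C99 by APP-C8 western blot, densitometry. Two-tailed Student's t test versus vehicle.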

Beta-secretase 1 [2] = target: T1, Beta-secretase 1 (Homo sapiens, UniProt P56817)
MDR1 (human) [3] = assay: Apparent permeability across MDCK cells expressing human MDR1 at 5 uM after 2 hrs by LC-MS analysis; type: ADME, cell-based, Canis lupus familiaris; conditions: dog
Procedure, shortened: (§2)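 MDCK cells retrovirally transduced with human MDR1, seeded on transwells ≥3 days; bidirectional transport at 5 μM, 2 h, 37 °C, LC/MS quantitation. Papp = (dQ/dt)/(A·C0), A 0.11 cm2; ER = Papp B>A / Papp A>B. Means of at least three experiments.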

Brain [4] = assay: Drug uptake in APP51/16 transgenic mouse brain at 180 umol/kg, po measured 4 hrs post dosing by LC/MS/MS analysis; type: ADME, organism-based; conditions: in vivo
Procedure, shortened: (§3)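 APP51/16 transgenic mice given oral gavage (10 mL/kg); blood and forebrain taken at 4 h postdose. Blood extracted by acetonitrile precipitation; brain homogenized in water, then acetonitrile-precipitated. LC-MS/MS quantitation against weighted linear calibration of analyte/internal standard area ratio.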

[5] = Drug uptake in APP51/16 transgenic mouse blood at 180 umol/kg, po measured 4 hrs post dosing by LC/MS/MS analysis; type: ADME, organism-based; conditions: read-out: Drug uptake; procedure, shortened: as §3
Mus musculus [6] = assay: Antialzheimer activity in APP51/16 transgenic mouse expressing human APP51/16Npa and mouse Thy1 assessed as reduction in brain C99 level reduction at 180 umol/kg, po measured 4 hrs post dosing; type: functional; parameters: scale not given: the % may be the effect or the level left; procedure, shortened: as §1
MDR1 (human) [7] = assay: Efflux ratio of permeability from basolateral to apical over apical to basolateral side of MDCK cells expressing human MDR1 at 5 uM after 2 hrs by LC/MS analysis; type: ADME, cell-based, Canis lupus familiaris; conditions: dog; procedure, shortened: as §2
Homo sapiens = species: Homo sapiens; assay: Selectivity index, ratio of IC50 for human recombinant CatD to IC50 for human recombinant BACE1
Cathepsin D = Cathepsin D (Homo sapiens, UniProt P07339); assay: Inhibition of human recombinant CatD using Mca-GKPILFFRLK(DNP)-dR-NH2 as substrate after 1 hr by fluorescence analysis
[8] = Ratio of drug uptake in brain to blood in C57BL/6 mouse at 60 umol/kg, po dosed in carboxymethyl cellulose 0.5% w/v in water/Tween 80 (99.5/0.5, v/v) measured 4 hrs post dosing by LC/MS/MS analysis; type: ADME, organism-based
Procedure, shortened: (§4)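 Male C57BL/6 mice dosed by oral gavage, 10 mL/kg. Blood sampled 0.25, 0.5, 1, 2, 4, 6 h; brain at 1 and/or 4 h; n = 3 per time. Blood acetonitrile-precipitated, brain water-homogenized then precipitated; LC-MS/MS with weighted linear calibration.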

[9] = Drug uptake in C57BL/6 mouse blood at 60 umol/kg, po dosed in carboxymethyl cellulose 0.5% w/v in water/Tween 80 (99.5/0.5, v/v) measured 4 hrs post dosing by LC/MS/MS analysis; type: ADME, organism-based; conditions: read-out: Drug uptake; procedure, shortened: as §4
[10] = AUC (0 to infinity) in C57BL/6 mouse at 30 umol/kg, po dosed in carboxymethyl cellulose 0.5% w/v in water/Tween 80 (99.5/0.5, v/v) by LC/MS/MS analysis; type: ADME, organism-based; parameters: dose 30 umol/kg, route oral, time infinity; conditions: in vivo
Procedure, shortened: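 Male C57BL/6 mice were dosed by oral gavage at 10 mL/kg. Blood was sampled at 0.25, 0.5, 1, 2, 4 and 6 h postdose, extracted by acetonitrile precipitation and quantified by LC-MS/MS (typical LLOQ 0.4 ng/mL). AUCinf was obtained by noncompartmental analysis of concentration–time profiles, weighting 1/Y, with at least three terminal log-linear points.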

[11] = Volume of distribution at steady state in C57BL/6 mouse at 2 umol/kg, iv dosed in N-methyl pyrrolidone/blank plasma (10:90 v/v) by LC/MS/MS analysis; type: ADME, organism-based; conditions: read-out: Vdss
Procedure, shortened: (§5)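 Male C57BL/6 mice, saphenous vein injection under light anesthesia, 5 mL/kg. Blood at 5, 30 min and 1, 2, 4, 6, 8 h; brain at 5 min, 1, 4, 8 h; n = 3/time. LC-MS/MS after acetonitrile precipitation (brain water-homogenized). Noncompartmental analysis, 1/Y weighting, terminal slope from ≥3 points.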

[12] = Half life in C57BL/6 mouse at 2 umol/kg, iv dosed in N-methyl pyrrolidone/blank plasma (10:90 v/v) by LC/MS/MS analysis; type: ADME, organism-based; procedure, shortened: as §5
Brain [13] = assay: Drug uptake in C57BL/6 mouse brain at 60 umol/kg, po dosed in carboxymethyl cellulose 0.5% w/v in water/Tween 80 (99.5/0.5, v/v) measured 1 hr post dosing by LC/MS/MS analysis; type: ADME, organism-based; conditions: in vivo; procedure, shortened: as §4
[14] = Blood clearance in C57BL/6 mouse at 2 umol/kg, iv dosed in N-methyl pyrrolidone/blank plasma (10:90 v/v) by LC/MS/MS analysis; type: ADME, organism-based; procedure, shortened: as §5
[15] = Ratio of drug uptake in brain to blood in C57BL/6 mouse at 60 umol/kg, po dosed in carboxymethyl cellulose 0.5% w/v in water/Tween 80 (99.5/0.5, v/v) measured 1 hr post dosing by LC/MS/MS analysis; type: ADME, organism-based; procedure, shortened: as §4
[16] = Oral bioavailability in C57BL/6 mouse at 30 umol/kg dosed in carboxymethyl cellulose 0.5% w/v in water/Tween 80 (99.5/0.5, v/v) by LC/MS/MS analysis; type: ADME, organism-based; conditions: in vivo
Procedure, shortened: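 Oral gavage (10 mL/kg) to male C57BL/6 mice with iv reference segment (2 μmol/kg, NMP/blank plasma 10:90). Noncompartmental analysis of LC-MS/MS blood profiles, 1/Y weighting; %F = dose-normalized oral AUC / dose-normalized iv AUC × 100, assuming linear pharmacokinetics between doses.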

[17] = Drug uptake in C57BL/6 mouse blood at 60 umol/kg, po dosed in carboxymethyl cellulose 0.5% w/v in water/Tween 80 (99.5/0.5, v/v) measured 1 hr post dosing by LC/MS/MS analysis; type: ADME, organism-based; conditions: read-out: Drug uptake; procedure, shortened: as §4
Brain [18] = assay: Drug uptake in C57BL/6 mouse brain at 60 umol/kg, po dosed in carboxymethyl cellulose 0.5% w/v in water/Tween 80 (99.5/0.5, v/v) measured 4 hrs post dosing by LC/MS/MS analysis; type: ADME, organism-based; conditions: in vivo; procedure, shortened: as §4
[19] = AUC (0 to infinity) in C57BL/6 mouse at 2 umol/kg, iv dosed in N-methyl pyrrolidone/blank plasma (10:90 v/v) by LC/MS/MS analysis; type: ADME, organism-based; parameters: dose 2 umol/kg, time infinity, route intravenous
Procedure, shortened: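 Male C57BL/6 mice got a single injection into the saphenous vein under light anaesthesia at 5 mL/kg. Blood was taken at 5 and 30 min and 1, 2, 4, 6 and 8 h (n = 3 per time). Blood was extracted by acetonitrile precipitation and quantified by LC-MS/MS against a weighted linear calibration. AUC came from noncompartmental analysis with 1/Y weighting.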

Beta-secretase 1 [20] = target: T1, Beta-secretase 1; assay: Inhibition of human BACE-1 mediated amyloid beta 40 release in Chinese hamster CHO cells expressing human wild-type APP
Cytochrome P450 3A4 = Cytochrome P450 3A4 (Homo sapiens, UniProt P08684); assay: Inhibition of CYP3A4; type: ADME
Cytochrome P450 3A4, sequence (P08684 whole entry): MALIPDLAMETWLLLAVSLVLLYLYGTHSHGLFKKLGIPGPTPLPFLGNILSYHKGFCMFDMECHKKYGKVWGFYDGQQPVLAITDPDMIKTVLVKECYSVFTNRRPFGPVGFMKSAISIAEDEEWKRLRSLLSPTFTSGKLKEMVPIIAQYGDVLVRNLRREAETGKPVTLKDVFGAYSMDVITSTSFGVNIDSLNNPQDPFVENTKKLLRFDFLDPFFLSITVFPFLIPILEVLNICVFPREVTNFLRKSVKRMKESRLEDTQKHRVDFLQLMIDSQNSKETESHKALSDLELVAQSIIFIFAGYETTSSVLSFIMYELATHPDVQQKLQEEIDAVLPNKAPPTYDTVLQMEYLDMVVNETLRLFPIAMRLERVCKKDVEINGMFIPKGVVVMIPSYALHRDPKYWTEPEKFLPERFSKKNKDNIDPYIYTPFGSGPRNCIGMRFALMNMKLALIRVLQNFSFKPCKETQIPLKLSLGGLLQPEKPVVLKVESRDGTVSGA

T1 sequence (P56817 whole entry): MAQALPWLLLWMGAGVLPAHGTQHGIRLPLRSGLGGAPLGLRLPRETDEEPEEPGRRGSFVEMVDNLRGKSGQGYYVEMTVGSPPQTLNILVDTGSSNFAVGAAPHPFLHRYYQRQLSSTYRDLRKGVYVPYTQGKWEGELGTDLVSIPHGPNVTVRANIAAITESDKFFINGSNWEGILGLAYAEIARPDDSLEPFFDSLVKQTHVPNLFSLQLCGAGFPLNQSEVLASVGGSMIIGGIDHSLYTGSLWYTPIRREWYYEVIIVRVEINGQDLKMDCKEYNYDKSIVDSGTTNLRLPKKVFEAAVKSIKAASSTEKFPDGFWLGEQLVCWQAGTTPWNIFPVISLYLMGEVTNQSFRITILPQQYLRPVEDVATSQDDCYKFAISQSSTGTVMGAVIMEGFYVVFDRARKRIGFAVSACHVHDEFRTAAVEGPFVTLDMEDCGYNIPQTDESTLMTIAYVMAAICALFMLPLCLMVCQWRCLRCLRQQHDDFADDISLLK
Cathepsin D, sequence (P07339 65-162 limits assumed): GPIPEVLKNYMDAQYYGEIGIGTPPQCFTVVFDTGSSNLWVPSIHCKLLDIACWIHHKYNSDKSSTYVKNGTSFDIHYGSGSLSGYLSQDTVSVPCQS
Cathepsin D, sequence (P07339 169-412 limits assumed): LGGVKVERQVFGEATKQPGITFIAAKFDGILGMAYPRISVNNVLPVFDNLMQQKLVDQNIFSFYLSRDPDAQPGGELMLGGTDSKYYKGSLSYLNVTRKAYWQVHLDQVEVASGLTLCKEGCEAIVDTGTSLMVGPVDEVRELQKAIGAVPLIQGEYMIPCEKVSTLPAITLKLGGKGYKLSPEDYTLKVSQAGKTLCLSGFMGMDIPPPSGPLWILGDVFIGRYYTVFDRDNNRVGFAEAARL

SMILES	IC50 (Beta-secretase 1 [2])	Papp at 2 h, 5 µM (MDR1 (human) [3])	efflux ratio at 2 h, 5 µM (MDR1 (human) [7])	Ratio IC50 (Homo sapiens)	IC50 (Cathepsin D)	also measured
CC(C)(C)c1cccc(CN[C@H]2CS(=O)(=O)C[C@@H](Cc3cc(F)c(N)c(OCC(F)F)c3)[C@@H]2O)c1	6 nM	22 ×10⁻⁶ cm/s	10	> 100	680 nM	Activity (Mus musculus [1]): 18%; Drug uptake (Brain [4]): 2.1 nmol/g; concentration at 4 h [5]: 12.2 µM; Activity (Mus musculus [6]): 32%
COC[C@@H](Oc1cc(C[C@@H]2CS(=O)(=O)C[C@H](NCc3cccc(C(C)(C)C)c3)[C@H]2O)cc(F)c1N)C(F)(F)F		13 ×10⁻⁶ cm/s			250 nM	Activity (Mus musculus [1]): 31%; Drug uptake (Brain [4]): 1.9 nmol/g; concentration at 4 h [5]: 7.3 µM; Activity (Mus musculus [6]): 48%
CC(C)(C)c1cccc(CN[C@H]2CS(=O)(=O)C[C@@H](Cc3ccc(N)c(Br)c3)[C@@H]2O)c1	140 nM	13 ×10⁻⁶ cm/s	2	5	720 nM	Kp at 4 h [8]: 0.6; concentration at 4 h [9]: 2.98 µM; AUC(0-inf) [10]: 6.43 µM·h; Vd [11]: 1.6 L/kg; half-life [12]: 4 h; Drug uptake (Brain [13]): 2.17 nmol/g; clearance [14]: 8.1 mL/min/kg; Kp at 1 h [15]: 0.5; bioavailability [16]: 10%; concentration at 1 h [17]: 4.07 µM; Drug uptake (Brain [18]): 1.92 nmol/g; AUC(0-inf) [19]: 4.09 µM·h
CCc1cc(C[C@@H]2CS(=O)(=O)C[C@H](NCc3cccc(C(C)(C)C)c3)[C@H]2O)cc(F)c1NC(C)=O	8 nM	17 ×10⁻⁶ cm/s	41	> 100	2300 nM	
CCCOc1cc(C[C@@H]2CS(=O)(=O)C[C@H](NCc3cccc(C(C)(C)C)c3)[C@H]2O)ccc1N	45 nM	7 ×10⁻⁶ cm/s	2	> 100	5200 nM	
CC(C)(C)c1cccc(CN[C@H]2CS(=O)(=O)C[C@@H](Cc3ccc(N)c(F)c3)[C@@H]2O)c1	350 nM	21 ×10⁻⁶ cm/s	1	5	2520 nM	
CCCN1CCC[C@@]12CCN([C@@H](C)C(=O)N[C@@H](Cc1ccccc1)[C@H](O)CNCc1cccc(C(C)C)c1)C2=O		11 ×10⁻⁶ cm/s	23			IC50 (Beta-secretase 1 [20]): 10 nM
CC(C)(C)c1cccc(CN[C@H]2CS(=O)(=O)C[C@@H](Cc3cc(F)c(N)c(Br)c3)[C@@H]2O)c1	55 nM	13 ×10⁻⁶ cm/s	2	5	340 nM	
CC(C)(C)c1ccnc(CN[C@H]2CS(=O)(=O)C[C@@H](Cc3cc(F)c(N)c(OC(C(F)(F)F)C(F)(F)F)c3)[C@@H]2O)c1	68 nM	38 ×10⁻⁶ cm/s	17		3070 nM	IC50 (Cytochrome P450 3A4): 400 nM
CCOc1cc(C[C@@H]2CS(=O)(=O)C[C@H](NCc3cccc(C(C)(C)C)c3)[C@H]2O)cc(F)c1N	24 nM	18 ×10⁻⁶ cm/s	3	40	1030 nM	Activity (Mus musculus [1]): 34%; Drug uptake (Brain [4]): 3.1 nmol/g; concentration at 4 h [5]: 9 µM; Activity (Mus musculus [6]): 54%
CC(C)(O)c1cccc(CN[C@H]2CS(=O)(=O)C[C@@H](Cc3cc(F)c(N)c(OC(C(F)(F)F)C(F)(F)F)c3)[C@@H]2O)c1	2 nM	11 ×10⁻⁶ cm/s	30		1320 nM	IC50 (Cytochrome P450 3A4): 2100 nM
